The record followed here is ChEMBL document CHEMBL2384903, “Highly efficient biocompatible neuroprotectants with dual activity as antioxidants and P2Y receptor agonists” (J Med Chem, 2013).

What is called IC50 is the concentration at which inhibition is half-maximal. By EC50 is commonly meant the concentration that produces a half-maximal response. As a reminder, the half-life is the time needed for the level to fall by half in the phase considered. As usually defined, the inhibition is the change of the read-out against control, counted positive when it falls.

Molecules are shown by their SMILES. The source made the active and inactive calls.

The subject of series [1] is PC-12. The series can be described thus: Antioxidant activity in rat PC12 cells assessed as inhibition of Fe2+-induced ROS production after 1 hr by DCFH-DA staining-based fluorometric analysis. Format: functional, cell-based. The gist of the method: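 PC12 cells grown in DMEM, seeded 24 h. Loaded with DCFH-DA (ethanol stock diluted 100-fold in PBS) for 20 min, then probe removed. Nucleotides added at final 0.2–200 μM, and oxidation started with FeSO4 at final 0.16 μM. Fluorescence at 485/530 nm read during 1 h at 37 °C. […] Mean ± SD of two experiments.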

In a further series the target is T1, P2Y purinoceptor 11 (Homo sapiens, UniProt Q96G91).
T1 sequence (Q96G91 whole entry): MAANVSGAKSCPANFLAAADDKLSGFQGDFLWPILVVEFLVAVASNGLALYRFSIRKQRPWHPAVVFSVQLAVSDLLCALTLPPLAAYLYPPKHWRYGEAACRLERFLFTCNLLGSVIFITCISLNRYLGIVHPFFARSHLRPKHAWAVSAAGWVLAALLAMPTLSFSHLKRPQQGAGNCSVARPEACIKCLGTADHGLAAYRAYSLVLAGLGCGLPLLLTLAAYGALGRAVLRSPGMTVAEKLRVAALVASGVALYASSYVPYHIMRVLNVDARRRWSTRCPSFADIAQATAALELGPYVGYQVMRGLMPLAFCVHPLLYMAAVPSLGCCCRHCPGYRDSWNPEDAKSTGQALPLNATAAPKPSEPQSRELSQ
The series can be described thus: Agonist activity at human GFP-tagged P2Y11R transfected in human 1321N1 cells assessed as induction of intracellular calcium mobilization by fluorescence assay. It counts as functional, cell-based. To be noted: read-out: EC50. For orientation: Calcium assays in cells follow changes in intracellular calcium, usually with a dye or a luminescent sensor.

The target in a further series is P2Y purinoceptor 1 (Homo sapiens, UniProt P47900). Briefly: Agonist activity at human GFP-tagged P2Y1R transfected in human 1321N1 cells assessed as induction of intracellular calcium mobilization by fluorescence assay. It counts as functional, cell-based.
P2Y purinoceptor 1, sequence (P47900 whole entry): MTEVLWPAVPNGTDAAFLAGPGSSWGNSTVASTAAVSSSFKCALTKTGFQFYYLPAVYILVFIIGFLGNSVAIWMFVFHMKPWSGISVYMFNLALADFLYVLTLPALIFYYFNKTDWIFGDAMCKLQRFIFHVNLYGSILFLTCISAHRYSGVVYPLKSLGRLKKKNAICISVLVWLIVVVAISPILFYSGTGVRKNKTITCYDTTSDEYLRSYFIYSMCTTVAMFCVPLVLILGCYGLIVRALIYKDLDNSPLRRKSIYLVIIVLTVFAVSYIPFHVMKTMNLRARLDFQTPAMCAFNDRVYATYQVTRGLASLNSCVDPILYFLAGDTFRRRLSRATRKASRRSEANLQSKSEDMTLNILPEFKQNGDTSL
A short description of series [2]: Half life in human serum at 0.1 mg after 6 hrs by HPLC analysis. It counts as ADME, cell-free. The gist of the method: (§1)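 0.1 mg compound in water was mixed with human blood serum and RPMI-1640 medium (1:3 serum:medium) and incubated at 37 °C for 0−24 h. Remaining intact nucleotide was quantified from the change in its HPLC peak integration over time.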
Series [3] can be described thus: Metabolic stability in human serum assessed as compound remaining at 0.1 mg after 6 hrs by HPLC analysis. Format: ADME, cell-free. Conditions: read-out: Stability. The gist of the method: as §1
A short description of series [4]: Neuroprotective activity in rat primary cortical neurons assessed as decrease in FeSO4-induced oxidative stress measured cell vitality at 1 uM after 24 hrs by MTT assay relative to control. Format: functional, cell-based. More on the design: scale not given: the % may be the effect or the level left. Conditions: Cerebral cortex neuron. Put shortly: (§2)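 Cortical neurons came from 1-day-old rat brain, were trypsin-dissociated and plated on polyornithine. They were grown in serum-free DMEM/F12 with B-27, then Ara-C treated for 48 h. Cells were treated with 0.01−5 μM nucleotide before FeSO4 (3 μM final) for 24 h. MTT 1 mg/mL was applied for 2 h at 37 °C, formazan dissolved in DMSO, absorbance read at 550 nm. Viability was expressed relative to vehicle control, mean ± SD of three independent experiments in triplicate.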
A general note: Tetrazolium assays rely on reduction of a dye to a coloured formazan, in cell work by metabolically active cells.

Series [5] can be described thus: Neuroprotective activity in rat primary cortical neurons assessed as decrease in FeSO4-induced oxidative stress measured cell viability after 24 hrs by MTT assay. It counts as functional, cell-based. To be noted: Cerebral cortex neuron. The gist of the method:
as §2

Series [6] in a line: Antioxidant activity assessed as free radical scavenging activity after 7 mins by ABTS radical cation decolorization assay. It counts as functional. Put shortly: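 ABTS•+ is made from 7 mM ABTS and 2.45 mM persulfate (final), left in the dark at RT for 12–16 h, then diluted in water pH 7.4 to A734 0.80. It is mixed with compound or Trolox standard (final 0–60 μM), and A734 is read at exactly 7 min. Percent inhibition is plotted against concentration, with solvent blanks. Each run is done at least three times, in triplicate.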

The next series is filed under the species Homo sapiens. Briefly: Selectivity ratio of EC50 for human GFP-tagged P2Y11R to EC50 for human GFP-tagged P2Y1R. Put shortly: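 1321N1 astrocytoma cells stably expressing human P2Y1-GFP or P2Y11-GFP were loaded with 2 μM fura-2 AM plus 0.02% pluronic acid in HEPES-buffered saline pH 7.4 for 30 min at 37 °C. They were then superfused at 37 °C with graded agonist concentrations. [Ca2+]i was read as the F340/F380 ratio (510 nm emission) in GFP-positive cells, at least 40 cells per point. EC50 came from concentration–response curves, n = 3.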

Series [7] addresses P2Y purinoceptor 12 (Rattus norvegicus) (UniProt Q9EPX4). Briefly: Agonist activity at P2Y12R in rat PC12 cells assessed as decrease in FeSO4-induced ROS formation at 0.04 to 100 uM after 1 hr by DCFH-DA staining-based fluorometric analysis in presence of P2Y12R antagonist 2-MeS-AMP. Format: cell-based. Conditions: PC-12. Put shortly:
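PC12 cells seeded 24 h in DMEM, pretreated with 50 μM 2-MeS-AMP for 20 min, then loaded with DCFH-DA (stock 2 mg/mL in ethanol, diluted 100-fold in PBS) for 20 min and washed. Test agent added at 0.04−100 μM final. Oxidation started with FeSO4 at 0.16 μM final. Incubated 1 h at 37 °C, fluorescence read at 485/530 nm. Inhibition of ROS compared with control lacking antagonist.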

Series [8] in a line: Antioxidant activity assessed as inhibiton of Fe2+-induced Fenton reaction-mediated hydroxyl radical formation from H2O2 measured for 150 secs by ESR analysis in presence of DMPO. It counts as functional. Put shortly: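 Spin-trap ESR run at room temperature, final volume 100 μL. 5–500 μM compound is combined with ammonium iron(II) sulfate (1 mM stock) and Tris pH 7.4. After 30 s mixing, DMPO (100 mM stock) and H2O2 (100 mM stock) are added, with final pH 7.2–7.4. Spectrum is recorded 150 s after H2O2 at 9.76 GHz, 6.35 mW. Mean ± SD of three experiments.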

The subject of series [9] is PC-12. Briefly: Antioxidant activity in rat PC12 cells assessed as inhibition of Fe2+-induced ROS production at 100 uM after 1 hr by DCFH-DA staining-based fluorometric analysis relative to control. Format: functional. To be noted: PC-12, 1 h. The gist of the method:
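PC12 cells in DMEM were seeded 24 h, loaded 20 min with diluted DCFH-DA and washed. Nucleotides were then added at 0.2−200 μM final. Oxidation was started with FeSO4 at 0.16 μM final and plates were incubated 1 h at 37 °C. DCF fluorescence was read at 485/530 nm, and percent inhibition of ROS was taken against untreated oxidized control.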

P2Y purinoceptor 12 (Rattus norvegicus), sequence (Q9EPX4 whole entry): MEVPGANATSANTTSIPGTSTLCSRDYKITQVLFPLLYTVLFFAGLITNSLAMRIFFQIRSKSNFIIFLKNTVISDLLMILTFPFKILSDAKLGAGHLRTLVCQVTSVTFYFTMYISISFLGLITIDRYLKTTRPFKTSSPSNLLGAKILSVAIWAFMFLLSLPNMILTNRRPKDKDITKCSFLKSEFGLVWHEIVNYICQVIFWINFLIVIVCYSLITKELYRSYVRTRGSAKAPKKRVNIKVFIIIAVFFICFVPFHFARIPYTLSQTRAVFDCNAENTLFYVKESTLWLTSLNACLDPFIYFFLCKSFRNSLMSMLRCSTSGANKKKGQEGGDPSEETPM

Regarding `B[P@@](=O)(OC[C@H]1O[C@@H](n2cnc3c(N)nc(Cl)nc32)[C@H](O)[C@@H]1O)OP(=O)(O)O`, the IC50 in the series with PC-12 [1] (Rattus norvegicus, PC-12, 1 h, read-out: IC50) worked out at 0.08 µM; in [6], 40 µM; in series [8], 175 µM. Further, the EC50 at P2Y purinoceptor 11 stood at 3.68 µM; on P2Y purinoceptor 1, 0.007 µM; in [5], 0.17 µM. The half-life in [2] is 7 h. In series [3], the remaining at 6 h was found to be 53%. Moreover, the Activity in series [4] is < 60%. Further, in the series listed under Homo sapiens, the Ratio EC50 was < 530. For the same compound, in [7], the result was inactive.

With `Nc1ncnc2c1ncn2[C@@H]1O[C@H](COP(=O)(O)OP(=O)(O)OP(=O)(O)O)[C@@H](O)[C@H]1O` [ADENOSINE TRIPHOSPHATE], the IC50 entry in the series with PC-12 [1] (pc-12) is “Not Active”; in series [6], 60 µM; in series [8], > 500 µM. The inhibition at 100 µM in the series with PC-12 [9] was found to be 45%.
